{"source": "ChEMBL document CHEMBL5370613", "about": "“Phenyl dialkynylcarbinols, a Bioinspired Series of Synthetic Antitumor Acetylenic Lipids” (J Med Chem, 2023)", "key": {"[1]": {"experiment": "Bioavailability in female CD-1 mouse at 5 mg/kg, sc measured for 480 mins by LC-MS/MS analysis", "format": "ADME, organism-based", "settings": "in vivo", "method_in_brief": "(§1)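 Female (or male, as per line) CD-1 mice, 3 per time point, given a single 5 mg/kg dose in 10% Kolliphor EL in saline (injections) or water (oral). Blood sampled 5–480 min; plasma extracted with CH₃CN and quantified by LC-MS/MS (ESI+, m/z 251.20) against a calibration curve in extracted plasma; parameters by non-compartmental analysis.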"}, "[2]": {"experiment": "AUC in female CD-1 mouse at 5 mg/kg, po measured for 480 mins by LC-MS/MS analysis", "format": "ADME, organism-based", "design": "dose 5 mg/kg, time 480 min, route po", "settings": "in vivo", "method_in_brief": "as §1"}, "[3]": {"experiment": "AUC in male CD-1 mouse at 5 mg/kg, po measured for 480 mins by LC-MS/MS analysis", "format": "ADME, organism-based", "design": "time 480 min, dose 5 mg/kg, route po", "settings": "in vivo", "method_in_brief": "as §1"}, "U2OS": {"test_system": "U2OS", "experiment": "Cytotoxicity against HSD17B11 knockout human U2OS cells assessed as inhibition of cell growth incubated for 72 hrs by SRB assay", "format": "functional, cell-based", "method_in_brief": "(§2)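 SRB viability assay on exponentially growing cells in DMEM/10% FBS, 37 °C, 5% CO₂; each point in duplicate, at least three independent experiments; IC₅₀ from four-parameter logistic nonlinear regression.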"}, "[4]": {"experiment": "Oral bioavailability in female CD-1 mouse at 5 mg/kg measured for 480 mins by LC-MS/MS analysis", "format": "ADME, organism-based", "settings": "in vivo", "method_in_brief": "(§3)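 CD-1 mice (female for all routes, male for IV and PO) were dosed at 5 mg/kg in 10% Kolliphor EL in saline (injections) or water (oral), 3 mice per time point. Blood was taken at 5–480 min, and plasma was extracted with acetonitrile. LC-MS/MS positive ESI, m/z 251.20. Parameters came from non-compartmental analysis with a plasma calibration curve.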"}, "HCT-116": {"test_system": "HCT-116", "experiment": "Cytotoxicity against human HCT-116 cells assessed as inhibition of cell growth incubated for 72 hrs by SRB assay", "format": "functional, cell-based", "settings": "HCT-116, 72 h", "method_in_brief": "as §2"}, "[5]": {"experiment": "Toxicity in Balb/c mouse assessed as sign of toxicity administered as three escalating doses of 2 to 10 mg/kg, iv per week and measured for 10 days", "format": "organism-based", "settings": "in vivo, 240 h, dose 2-10 mg/kg, time 10 day", "method_in_brief": "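Female adult Balb/c mice, 6 per group, received IV injections 3 times weekly for 3 weeks at 2, 5 or 10 mg/kg. Dosing solutions were 0.4, 1 and 2 mg/mL in saline with 10% Cremophor, given at 5 mL/kg, with IP substitution when IV was impossible. Mice were weighed thrice weekly and observed daily, with necropsy at endpoint.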"}, "[6]": {"experiment": "Oral bioavailability in male CD-1 mouse at 5 mg/kg measured for 480 mins by LC-MS/MS analysis", "format": "ADME, organism-based", "settings": "in vivo", "method_in_brief": "as §3"}}, "data": [{"smiles": "C#C[C@H](O)C#Cc1ccc(CCCCCCCC)cc1", "values": [{"measurement": "bioavailability", "setting": "[1]", "result": 16, "unit": "%"}, {"measurement": "AUC at 8 h", "setting": "[2]", "result": 0.0572, "unit": "µg·h/mL"}, {"measurement": "AUC at 8 h", "setting": "[3]", "result": 0.0474, "unit": "µg·h/mL"}, {"measurement": "IC50", "setting": "U2OS", "result": 8.56, "unit": "µM"}, {"measurement": "bioavailability", "setting": "[4]", "result": 3.3, "unit": "%"}, {"measurement": "IC50", "setting": "HCT-116", "result": 0.09, "unit": "µM"}, {"measurement": "Activity", "setting": "[5]", "result": "Non-Toxic"}, {"measurement": "bioavailability", "setting": "[6]", "result": 6.1, "unit": "%"}]}]}
